Assay results as given in ChEMBL document CHEMBL3243970, “Synthesis and biological activity of some derivatives of thiochroman-4-one and tetrahydrothiapyran-4-one” (1977).
Active and inactive are the calls of the source. The calls are words filed in the database; no cut-off is given here.

Tests used:
Bacillus subtilis [1] = experiment: Antimicrobial activity against Bacillus subtilis assessed as growth inhibition after 24 hrs by spectrophotometry; type: functional, organism-based
KB [2] = experiment: Cytotoxicity against human KB cells assessed as growth inhibition after 24 hrs by crystal violet staining method; type: functional, cell-based
Pseudomonas fluorescens [3] = experiment: Antimicrobial activity against Pseudomonas fluorescens assessed as growth inhibition after 24 hrs by spectrophotometry; type: functional, organism-based
Bacillus subtilis [4] = experiment: Antimicrobial activity against Bacillus subtilis assessed as growth inhibition at 91 ug/ml after 24 hrs by spectrophotometry; type: functional; conditions: read-out: GI
Summary of the method: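 Primary screen of Bacillus subtilis growth in the presence of test compound at 91 µg/mL.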

Pseudomonas fluorescens [5] = experiment: Antimicrobial activity against Pseudomonas fluorescens assessed as growth inhibition at 91 ug/ml after 24 hrs by spectrophotometry; type: functional; conditions: read-out: GI
KB [6] = experiment: Cytotoxicity against human KB cells assessed as growth inhibition at 50 ug/ml after 24 hrs by crystal violet staining method; type: functional; conditions: read-out: GI
L1210 (Mus musculus) [7] = experiment: Potentiation of actinomycin D-induced antitumor activity against mouse L1210 cells allografted in BDF1 mouse administered ip on days 2 to 6 post challenge relative to control
Pseudomonas fluorescens [8] = experiment: Antimicrobial activity against Pseudomonas fluorescens assessed as growth inhibition at 75 ug/ml after 24 hrs by spectrophotometry; type: functional; conditions: read-out: GI
Bacillus subtilis [9] = experiment: Antimicrobial activity against Bacillus subtilis assessed as growth inhibition at 75 ug/ml after 24 hrs by spectrophotometry; type: functional; conditions: read-out: GI
KB [10] = experiment: Cytotoxicity against human KB cells assessed as growth inhibition at 12.5 ug/ml after 24 hrs by crystal violet staining method; type: functional; conditions: read-out: GI
L1210 (Mus musculus) [11] = experiment: Potentiation of mitomycin C-induced antitumor activity against mouse L1210 cells allografted in BDF1 mouse administered ip on days 2 to 6 post challenge relative to control

| SMILES | inhibition of growth at 91 µg/mL (Bacillus subtilis [4]) | inhibition of growth at 91 µg/mL (Pseudomonas fluorescens [5]) | also measured |
| --- | --- | --- | --- |
| c1ccc(-n2ncc3c2-c2ccccc2SC3)cc1 |  |  | growth inhibition (GI) (Bacillus subtilis [1]): inactive; growth inhibition (GI) (KB [2]): inactive; growth inhibition (GI) (Pseudomonas fluorescens [3]): inactive |
| O=C1CCS(=O)(=O)c2ccccc21 | 100% | 0% | inhibition of growth at 50 µg/mL (KB [6]): 17% |
| O=c1[nH]n(-c2ccccc2)c2c1CSCC2 | 0% | 0% |  |
| O=S1(=O)Cc2c[n+]([O-])n(-c3ccccc3)c2-c2ccccc21 | 0% | 0% |  |
| O=S1(=O)Cc2cnoc2-c2ccccc21 | 0% |  |  |
| c1ccc2c(c1)SCc1cn[nH]c1-2 |  |  | Activity (L1210 (Mus musculus) [7]): inactive; inhibition of growth at 75 µg/mL (Pseudomonas fluorescens [8]): 0%; inhibition of growth at 75 µg/mL (Bacillus subtilis [9]): 100%; inhibition of growth at 12.5 µg/mL (KB [10]): 28%; T/C (L1210 (Mus musculus) [11]): 10% |
| c1n[nH]c2c1CSCC2 | 0% | 0% |  |
| c1ccc2c(c1)SCc1cnoc1-2 | 100% | 0% | inhibition of growth at 50 µg/mL (KB [6]): 100% |
| O=S1(=O)Cc2cn[nH]c2-c2ccccc21 | 0% |  |  |
| O=C1NN=C2CCSCC12 (centres undefined) | 0% | 0% |  |
